Data taken from ChEMBL document CHEMBL4196121, “Meridianin D Analogues Display Antibiofilm Activity against MRSA and Increase Colistin Efficacy in Gram-Negative Bacteria” (ACS Med Chem Lett, 2018).
pEC50, pIC50: −log10 of the molar value. Converted amounts (≈) assume the structure as drawn. The source made the active and inactive calls. No cut-off for these calls is given here.

Tests used:
Staphylococcus aureus [1] = test: Inhibition of biofilm formation in methicillin-resistant Staphylococcus aureus ATCC 43300 after 24 hrs by crystal violet staining based method; type: functional, organism-based; conditions: for pIC50: ATCC 43300, 24 h
Summary of the method: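 Read-out is the IC50, taken as the compound concentration that inhibits 50% of MRSA 43300 biofilm formation.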

Escherichia coli [2] = test: Antibacterial activity against Escherichia coli ATCC 25922 expressing mcr1 gene after 16 hrs by broth microdilution assay; type: organism-based; conditions: in vitro
Escherichia coli [3] = test: Antibacterial activity against Escherichia coli ATCC 25922 after 16 hrs by broth microdilution assay; type: organism-based
Acinetobacter baumannii [4] = test: Antibacterial activity against Acinetobacter baumannii ATCC 17978 expressing mcr1 gene after 16 hrs by broth microdilution assay; type: organism-based; conditions: in vitro
Acinetobacter baumannii [5] = test: Antibacterial activity against Acinetobacter baumannii ATCC 17978 after 16 hrs by broth microdilution assay; type: organism-based
Acinetobacter baumannii [6] = test: Antibacterial activity against Acinetobacter baumannii isolate 3941 after 16 hrs by broth microdilution assay; type: organism-based
Acinetobacter baumannii [7] = test: Antibacterial activity against Acinetobacter baumannii isolate 4106 after 16 hrs by broth microdilution assay; type: organism-based
Acinetobacter baumannii [8] = test: Antibacterial activity against Acinetobacter baumannii ATCC 19606 after 16 hrs by broth microdilution assay; type: organism-based, ATCC 19606 = CIP 70.34 = JCM 6841
Acinetobacter baumannii [9] = test: Antibacterial activity against Acinetobacter baumannii isolate 5075 after 16 hrs by broth microdilution assay; type: organism-based
Klebsiella pneumoniae [10] = test: Antibacterial activity against Klebsiella pneumoniae ATCC 2146 expressing NDM1 gene after 16 hrs by broth microdilution assay; type: organism-based
Klebsiella pneumoniae [11] = test: Antibacterial activity against Klebsiella pneumoniae isolate C3 after 16 hrs by broth microdilution assay
Klebsiella pneumoniae [12] = test: Antibacterial activity against Klebsiella pneumoniae isolate B9 after 16 hrs by broth microdilution assay; conditions: in vivo
Staphylococcus aureus [13] = test: Antibacterial activity against methicillin-resistant Staphylococcus aureus ATCC 43300 after 16 hrs by broth microdilution assay; type: functional; conditions: for MIC: ATCC 43300, 16 h
Staphylococcus aureus [14] = test: Antibiofilm activity against methicillin-resistant Staphylococcus aureus ATCC 43300 assessed induction of dispersion of preformed biofilm after 24 hrs by crystal violet staining based method; type: functional, organism-based; conditions: ATCC 43300, 24 h
Staphylococcus aureus [15] = test: Potentiation of vancomycin-induced antibacterial activity against methicillin-resistant Staphylococcus aureus ATCC 43300 assessed as dispersion of preformed biofilm after 24 hrs by crystal violet staining based method; type: functional, organism-based; conditions: ATCC 43300, 24 h
Escherichia coli [16] = test: Potentiation of colistin-induced antimicrobial activity against Escherichia coli ATCC 25922 assessed as fold reduction in colistin MIC after 16 hrs by broth microdilution assay; type: functional
Summary of the method: (§1)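 Analogue at a fixed 60 μM unless otherwise noted, combined with colistin against the Gram-negative strain. Potentiation is read as the fold reduction in colistin MIC relative to colistin alone. A. baumannii 3941/4106 and K. pneumoniae C3/B9 are primary clinical isolates with genomically encoded colistin resistance.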

Acinetobacter baumannii [17] = test: Potentiation of colistin-induced antimicrobial activity against Acinetobacter baumannii ATCC 17978 assessed as fold reduction in colistin MIC after 16 hrs by broth microdilution assay; type: functional; summary of the method: as §1
Acinetobacter baumannii [18] = test: Potentiation of colistin-induced antimicrobial activity against Acinetobacter baumannii ATCC 19606 assessed as fold reduction in colistin MIC after 16 hrs by broth microdilution assay; type: functional, ATCC 19606 = CIP 70.34 = JCM 6841; summary of the method: as §1
Acinetobacter baumannii [19] = test: Potentiation of colistin-induced antimicrobial activity against Acinetobacter baumannii isolate 4106 after 16 hrs in presence of 0.01% triton X-100 by broth microdilution assay; type: functional, organism-based
Klebsiella pneumoniae [20] = test: Potentiation of colistin-induced antimicrobial activity against Klebsiella pneumoniae isolate B9 after 16 hrs in presence of 0.01% triton X-100 by broth microdilution assay; type: functional, organism-based

Structure (SMILES)	pIC50 (Staphylococcus aureus [1])	MIC (Escherichia coli [2])	MIC (Escherichia coli [3])	MIC (Acinetobacter baumannii [4])	MIC (Acinetobacter baumannii [5])	MIC (Acinetobacter baumannii [6])	MIC (Acinetobacter baumannii [7])	MIC (Acinetobacter baumannii [8])	MIC (Acinetobacter baumannii [9])	MIC (Klebsiella pneumoniae [10])	MIC (Klebsiella pneumoniae [11])	MIC (Klebsiella pneumoniae [12])	MIC (Staphylococcus aureus [13])	further results
CCCCn1cc(-c2ccnc(N)n2)c2ccc(Br)cc21.Cl	< 4.00	> 200 µM	> 200 µM	> 200 µM	> 200 µM	> 200 µM	> 200 µM	> 200 µM	> 200 µM	> 200 µM	> 200 µM	> 200 µM		
Nc1nccc(-c2c[nH]c3ccc(Br)cc23)n1	4.75												200 µM (≈ 57.8 µg/mL)	pEC50 (Staphylococcus aureus [14]): 3.86; pEC50 (Staphylococcus aureus [15]): 4.04
CC(C)Cn1cc(-c2ccnc(N)n2)c2ccc(Br)cc21.Cl	< 4.00	> 200 µM	> 200 µM	> 200 µM	> 200 µM	> 200 µM	> 200 µM	> 200 µM	> 200 µM	> 200 µM	> 200 µM	> 200 µM		
CCn1cc(-c2ccnc(N)n2)c2cc(Br)ccc21.Cl	4.18	> 200 µM	> 200 µM	> 200 µM	> 200 µM	> 200 µM	> 200 µM	> 200 µM	> 200 µM	> 200 µM	> 200 µM	> 200 µM	200 µM	
CCn1cc(-c2ccnc(N)n2)c2ccc(Br)cc21.Cl	4.19	> 200 µM	> 200 µM	> 200 µM	> 200 µM	> 200 µM	> 200 µM	> 200 µM	> 200 µM	> 200 µM	> 200 µM	> 200 µM	200 µM	
CC(C)Cn1cc(-c2ccnc(N)n2)c2cc(Br)ccc21.Cl	< 4.00	> 200 µM	> 200 µM	> 200 µM	> 200 µM	> 200 µM	> 200 µM	> 200 µM	> 200 µM	> 200 µM	> 200 µM	> 200 µM		fold change (FC) (Escherichia coli [16]): 16; fold change (FC) (Acinetobacter baumannii [17]): 16; fold change (FC) (Acinetobacter baumannii [18]): 16
Cl.Nc1nccc(-c2c[nH]c3ccc(I)cc23)n1	4.31	> 200 µM	> 200 µM	> 200 µM	> 200 µM	> 200 µM	> 200 µM	> 200 µM	> 200 µM	> 200 µM	> 200 µM	> 200 µM	200 µM	
Nc1nccc(-c2c[nH]c3cccc(Br)c23)n1	< 4.00													
Cl.Nc1nccc(-c2c[nH]c3ccc(F)cc23)n1	< 4.00	> 200 µM	> 200 µM	> 200 µM	> 200 µM	> 200 µM	> 200 µM	> 200 µM	> 200 µM	> 200 µM	> 200 µM	> 200 µM		
Nc1nccc(-c2c[nH]c3ccccc23)n1	< 4.00													Activity (Staphylococcus aureus [13]): inactive; Activity (Acinetobacter baumannii [19]): inactive; Activity (Klebsiella pneumoniae [20]): inactive
Cl.Nc1nccc(-c2cn(Cc3ccccc3)c3ccc(Br)cc23)n1		> 200 µM	> 200 µM	> 200 µM	> 200 µM	> 200 µM	> 200 µM	> 200 µM	> 200 µM	> 200 µM	> 200 µM	> 200 µM		
Cc1ccc(S(=O)(=O)n2cc(C(=O)/C=C/N(C)C)c3ccc(I)cc32)cc1														Activity (Staphylococcus aureus [1]): Active
